Source: ChEMBL document CHEMBL3526066, “In vitro metabolism of 17-(dimethylaminoethylamino)-17-demethoxygeldanamycin in human liver microsomes” (Drug Metab Dispos, 2011)

Columns and labels:
Liver microsome [1] = assay: Drug level in human liver microsomes treated with 1 uM 17-DMAGby liquid chromatography-tandem mass spectrometry in presence of 1 uM sulfaphenazole CYP2C9 inhibitor; type: ADME
Procedure, shortened: (§1)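 Pooled HLMs in 0.1 M phosphate buffer pH 7.4 with 1 mM β-NADPH, 3.3 mM MgCl2 and the selective inhibitor were preincubated 3 min at 37°C in a shaking water bath. 17-DMAG (1 µM final) was then added and incubated 20 min at 37°C, with parallel no-inhibitor controls. M1, M2, M3, M4 and M6 were quantified by LC-MS/MS MRM. Inhibition was taken as the ratio of metabolite formed with versus without inhibitor.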

Liver microsome [2] = assay: Drug level in human liver microsomes treated with 1 uM 17-DMAG by liquid chromatography-tandem mass spectrometry in presence of 1 uM tranylcypromine CYP2A6 inhibitor; type: ADME; procedure, shortened: as §1
Liver microsome [3] = assay: Drug level in human liver microsomes treated with 1 uM 17-DMAG by liquid chromatography-tandem mass spectrometry in presence of 10 uM diethyldithiocarbamate CYP2E1 inhibitor; type: ADME; procedure, shortened: as §1
Liver microsome [4] = assay: Drug level in human liver microsomes treated with 1 uM 17-DMAG by liquid chromatography-tandem mass spectrometry in presence of 1 uM quercetin CYP2C8 inhibitor; type: ADME; procedure, shortened: as §1
Liver microsome [5] = assay: Drug level in human liver microsomes treated with 1 uM 17-DMAG by liquid chromatography-tandem mass spectrometry in presence of 1 uM quinidine CYP2D6 inhibitor; type: ADME; procedure, shortened: as §1
Liver microsome [6] = assay: Drug level in human liver microsomes treated with 1 uM 17-DMAG by liquid chromatography-tandem mass spectrometry in presence of 10 uM alpha-naphthoflavone CYP1A2 inhibitor; type: ADME; procedure, shortened: as §1
Liver microsome [7] = assay: Drug level in human liver microsomes treated with 1 uM 17-DMAG by liquid chromatography-tandem mass spectrometry in presence of 10 uM ticlopidine CYP2B6 inhibitor; type: ADME; procedure, shortened: as §1
Liver microsome [8] = assay: Retention time in human liver microsomes treated with 10 uM […] after 2 hrs by liquid chromatography-tandem mass spectrometry; type: ADME
Procedure, shortened: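 17-DMAG (10 µM initial) was incubated with HLMs (1 mg/ml) in 0.1 M phosphate buffer with 3.3 mM MgCl2 and 1 mM β-NADPH at 37°C for 2 h alongside negative controls, then quenched with ice-cold acetonitrile. Samples were run on a C18 column with a 0.1% formic acid/ammonium formate–acetonitrile gradient (10–90% B in 10 min) using MS full scan, MRM, EPI and MS3 scans.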

Cytochrome P450 3A4 = Cytochrome P450 3A4 (Homo sapiens, UniProt P08684); assay: Drug level assessed as human recombinant CYP3A4-mediated oxidative metabolism treated with 1 uM 17-DMAG after 30 mins by liquid chromatography-tandem mass spectrometry; type: ADME; details: recombinant enzyme, 0.5 h
Procedure, shortened: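 Recombinant human P450 (E. coli-expressed, coexpressed with cytochrome b5), 20 pmol per 200 µl incubation with 0.2 mg reduced β-NADPH and 3.3 mM MgCl2 in 0.1 M phosphate buffer pH 7.4. Preincubated at 37°C in a shaking water bath, then 1 µM 17-DMAG added. E. coli control microsomes lacking P450 cDNA served as negative control. Metabolite (M1–M4, M6) formation rates were read by LC-MS/MS MRM and expressed as percent of the CYP3A4 rate.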

[9] = Drug metabolism in human liver microsomes assessed as stability after 120 mins relative to control in presence of reduced GSH by liquid chromatography-tandem mass spectrometry; type: ADME; details: read-out: Stability
Procedure, shortened: (§2)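 Substrate (5 µM final) was incubated at 37°C with HLMs (1 mg/ml; boiled HLMs as negative control) in 0.1 M phosphate buffer with 3.3 mM MgCl2 and 1 mM β-NADPH, with or without 5 mM reduced GSH. Aliquots were taken at 1, 5, 10, 15, 30, 45, 60 and 120 min and quenched with ice-cold acetonitrile containing internal standard. Samples were analysed by LC-MS/MS, with values given as percent of the analyte/internal-standard peak area ratio at 1 min.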

[10] = Drug metabolism in human liver microsomes assessed as stability after 5 mins relative to control in presence of reduced GSH by liquid chromatography-tandem mass spectrometry; type: ADME; procedure, shortened: as §2
[11] = Drug metabolism in human liver microsomes assessed as stability during first 5 mins relative to control in presence of reduced GSH by liquid chromatography-tandem mass spectrometry; type: ADME; details: read-out: Stability; procedure, shortened: as §2
[12] = Drug metabolism in human liver microsomes assessed as stability after 2 hrs relative to control by liquid chromatography-tandem mass spectrometry; type: ADME; details: read-out: Stability
Procedure, shortened: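 Pooled human liver microsomes (1 mg/ml) were incubated at 37°C with substrate (5 µM final), 1 mM β-NADPH and 3.3 mM MgCl2 in 0.1 M phosphate buffer, with or without 5 mM reduced GSH. Aliquots were taken from 1 to 120 min and quenched in ice-cold acetonitrile containing internal standard. LC-MS/MS peak-area ratios to internal standard were normalised to the 1-min sample.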

Liver microsome [13] = assay: Drug metabolism in human liver microsomes assessed as 17-(allylamino)-17-demethoxygeldanamycin hydroquinone formation after 1 hr relative to control by liquid chromatography-tandem mass spectrometry; type: ADME; procedure, shortened: as §2
Liver microsome [14] = assay: Drug metabolism in human liver microsomes assessed as (4E,6Z,8S,9S,10E,12S,13R,14S,16R)-19-(2-(dimethylamino)ethylamino)-8,13-dihydroxy-14-methoxy-4,10,12,16-tetramethyl-3,20,22-trioxo-2-azabicyclo[16.3.1]docosa-1(21),4,6,10,18-pentaen-9-yl carbamate formation at 1 uM 17-DMAG by liquid chromatography-tandem mass spectrometry in presence of 1 uM ketoconazole CYP3A inhibitor; type: ADME
Liver microsome [15] = assay: Drug level in boiled human liver microsomes treated with geldanamycin after 2 hrs; type: ADME; procedure, shortened: as §2
Liver microsome [16] = assay: Drug metabolism in human liver microsomes assessed as stability after 45 mins relative to control by liquid chromatography-tandem mass spectrometry; type: ADME; details: 0.75 h; procedure, shortened: as §2
[17] = Terminal half life in human; type: ADME, organism-based; details: in vivo, read-out: beta t1/2 (converted)
Liver microsome [18] = assay: Drug metabolism in human liver microsomes assessed as 17-aminogeldanamycin formation at 37 degC in presence of reduced GSH by liquid chromatography-tandem mass spectrometry; type: ADME; details: read-out: Km(app)

Chain of Cytochrome P450 3A4 (P08684 whole entry): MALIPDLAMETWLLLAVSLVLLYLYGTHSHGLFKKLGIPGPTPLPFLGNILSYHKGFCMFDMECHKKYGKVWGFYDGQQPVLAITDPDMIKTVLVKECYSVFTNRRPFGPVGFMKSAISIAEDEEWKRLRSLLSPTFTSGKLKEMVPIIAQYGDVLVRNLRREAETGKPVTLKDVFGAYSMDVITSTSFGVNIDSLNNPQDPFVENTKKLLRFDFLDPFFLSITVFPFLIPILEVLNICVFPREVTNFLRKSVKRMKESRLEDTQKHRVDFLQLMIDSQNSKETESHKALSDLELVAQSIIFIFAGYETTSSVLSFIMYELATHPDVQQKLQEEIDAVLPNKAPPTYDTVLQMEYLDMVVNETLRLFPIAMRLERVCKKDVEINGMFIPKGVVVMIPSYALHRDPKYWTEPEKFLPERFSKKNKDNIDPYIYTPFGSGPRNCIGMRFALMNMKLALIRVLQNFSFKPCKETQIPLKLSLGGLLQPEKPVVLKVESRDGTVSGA

Drug metabolism (Liver microsome [1])	Drug metabolism (Liver microsome [2])	Drug metabolism (Liver microsome [3])	Drug metabolism (Liver microsome [4])	Drug metabolism (Liver microsome [5])	Drug metabolism (Liver microsome [6])	Drug metabolism (Liver microsome [7])	Retention_time (Liver microsome [8])	Drug metabolism (Cytochrome P450 3A4)	Compound	other results
metabolite_detected	metabolite_detected	metabolite_detected	metabolite_detected	metabolite_detected	metabolite_detected	metabolite_detected	9.04 min	metabolite_detected	CO[C@H]1/C=C\C=C(/C)C(=O)NC2=CC(=O)C(NC(O)CN(C)C)=C(C[C@@H](C)C[C@H](OC)[C@H](O)[C@@H](C)/C=C(\C)[C@@H]1OC(N)=O)C2=O (some centres not stated)	
metabolite_detected	metabolite_detected	metabolite_detected	metabolite_detected	metabolite_detected	metabolite_detected	metabolite_detected	7.57 min	metabolite_detected	CO[C@H]1/C=C\C=C(/C)C(=O)NC2=CC(=O)C(NCCN(C)C)=C(C[C@@H](C)C[C@H](O)[C@H](O)[C@@H](C)/C=C(\C)[C@@H]1OC(N)=O)C2=O	
metabolite_detected	metabolite_detected	metabolite_detected	metabolite_detected	metabolite_detected	metabolite_detected	metabolite_detected	7.13 min	metabolite_detected	CO[C@H]1C[C@H](C)CC2=C(NCCN(C)C)C(=O)C=C(NC(=O)/C(C)=C/C=C\[C@H](O)[C@@H](OC(N)=O)/C(C)=C/[C@H](C)[C@H]1O)C2=O	Drug metabolism (Liver microsome [14]): metabolite_not_detected
							8.4 min		CO[C@H]1/C=C\C=C(/C)C(=O)NC2=CC(=O)C(/N=C/CN(C)C)=C(C[C@@H](C)C[C@H](OC)[C@H](O)[C@@H](C)/C=C(\C)[C@@H]1OC(N)=O)C2=O	
metabolite_detected	metabolite_detected	metabolite_detected	metabolite_detected	metabolite_detected	metabolite_detected	metabolite_detected	8.21 min	metabolite_detected	CO[C@H]1/C=C\C=C(/C)C(=O)NC2=CC(=O)C(NCCN(C)C)=C(C[C@@H](C)C[C@H](OC)[C@H](O)[C@@H](C)/C=C(\CO)[C@@H]1OC(N)=O)C2=O	

Further lines, the compound ahead of its results:

Compound	Drug metabolism (Liver microsome [1])	Drug metabolism (Liver microsome [2])	Drug metabolism (Liver microsome [3])	Drug metabolism (Liver microsome [4])	Drug metabolism (Liver microsome [5])	Drug metabolism (Liver microsome [6])	Drug metabolism (Liver microsome [7])	Retention_time (Liver microsome [8])	Drug metabolism (Cytochrome P450 3A4)	other results
COC1=C2C[C@@H](C)C[C@H](OC)[C@H](O)[C@@H](C)/C=C(\C)[C@H](OC(N)=O)[C@@H](OC)/C=C\C=C(/C)C(=O)NC(=CC1=O)C2=O [GELDANAMYCIN]										remaining at 2 h [9]: 46.6%; remaining at 5 min [10]: 75.3%; remaining at 5 min [11]: 75.3%; remaining at 2 h [12]: 73%
C=CCNc1c(O)cc2c(O)c1C[C@@H](C)C[C@H](OC)[C@H](O)[C@@H](C)/C=C(\C)[C@H](OC(N)=O)[C@@H](OC)/C=C\C=C(/C)C(=O)N2 [RETASPIMYCIN]										Drug metabolism (Liver microsome [13]): metabolite_not_detected
COc1c(O)cc2c(O)c1C[C@@H](C)C[C@H](OC)[C@H](O)[C@@H](C)/C=C(\C)[C@H](OC(N)=O)[C@@H](OC)/C=C\C=C(/C)C(=O)N2										Drug metabolism (Liver microsome [15]): metabolite_detected
C=CCNC1=C2C[C@@H](C)C[C@H](OC)[C@H](O)[C@@H](C)/C=C(\C)[C@H](OC(N)=O)[C@@H](OC)/C=C\C=C(/C)C(=O)NC(=CC1=O)C2=O [TANESPIMYCIN]										Stability (Liver microsome [16]): Unstable; half-life [17]: 240 min; Km (Liver microsome [18]): 29.1 µM
